Data from ChEMBL document CHEMBL3046238, “Synthesis and biological activity evaluation of 1,2,3-thiadiazole derivatives as potential elicitors with highly systemic acquired resistance” (2009).
Activity calls are given as the source filed them. The rule behind the calls is not given here.

Key:
Assay type in all cases: functional
Puccinia triticina [1] = assay: Antifungal activity against Puccinia triticina inoculated on 100 ug/mL compound pre-treated wheat plants with 3 to 5 leaves assessed as growth inhibition
Tobacco mosaic virus [2] = assay: Induction of systemic acquired resistance against Tobacco mosaic virus (TMV) in tobacco plants exposed to 2000 ug/mL compound through irrigation based soil treatment followed by 7 days culture under green house conditions assessed as inhibition of viral growth in leaves infected with Tobacco mosaic virus (TMV) measured 72 hr post viral infection by half-leaf juice rubbing method; parameters: scale not given: the % may be the effect or the level left
Summary of the method: (§1)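 Tobacco plants received compound by leaf spray or by soil irrigation, with double-distilled water as CK. Newly grown leaves were then rub-inoculated with TMV (5.88×10-2 μg/mL), and plants were kept at 25 °C for 72 h. Lesions on inoculated leaves were counted. Inhibition = (CK−A)/CK×100 from mean lesion numbers versus control.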

Tobacco mosaic virus [3] = assay: Induction of systemic acquired resistance against Tobacco mosaic virus (TMV) in tobacco plants exposed to 50 ug/mL compound through irrigation based soil treatment followed by 7 days culture under green house conditions assessed as inhibition of viral growth in leaves infected with Tobacco mosaic virus (TMV) measured 72 hr post viral infection by half-leaf juice rubbing method; parameters: scale not given: the % may be the effect or the level left; summary of the method: as §1
Tobacco mosaic virus [4] = assay: Induction of systemic acquired resistance against Tobacco mosaic virus (TMV) in tobacco plants exposed to 100 ug/mL compound through irrigation based soil treatment followed by 7 days culture under green house conditions assessed as inhibition of viral growth in leaves infected with Tobacco mosaic virus (TMV) measured 72 hr post viral infection by half-leaf juice rubbing method; parameters: scale not given: the % may be the effect or the level left; summary of the method: as §1
Tobacco mosaic virus [5] = assay: Induction of systemic acquired resistance against Tobacco mosaic virus (TMV) in tobacco plants exposed to 500 ug/mL compound through irrigation based soil treatment followed by 7 days culture under green house conditions assessed as inhibition of viral growth in leaves infected with Tobacco mosaic virus (TMV) measured 72 hr post viral infection by half-leaf juice rubbing method; parameters: scale not given: the % may be the effect or the level left; summary of the method: as §1
Tobacco mosaic virus [6] = assay: Induction of systemic acquired resistance against Tobacco mosaic virus (TMV) in tobacco plants exposed to 1000 ug/mL compound through irrigation based soil treatment followed by 7 days culture under green house conditions assessed as inhibition of viral growth in leaves infected with Tobacco mosaic virus (TMV) measured 72 hr post viral infection by half-leaf juice rubbing method; parameters: scale not given: the % may be the effect or the level left; summary of the method: as §1
Tobacco mosaic virus [7] = assay: Induction of systemic acquired resistance against Tobacco mosaic virus (TMV) in tobacco plants exposed to 2000 ug/mL compound through leaf spray followed by 7 days culture under green house conditions assessed as inhibition of viral growth in leaves infected with Tobacco mosaic virus (TMV) measured 72 hr post viral infection by half-leaf juice rubbing method; parameters: scale not given: the % may be the effect or the level left; summary of the method: as §1
Tobacco mosaic virus [8] = assay: Induction of systemic acquired resistance against Tobacco mosaic virus (TMV) in tobacco plants exposed to 50 ug/mL compound through leaf spray followed by 7 days culture under green house conditions assessed as inhibition of viral growth in leaves infected with Tobacco mosaic virus (TMV) measured 72 hr post viral infection by half-leaf juice rubbing method; parameters: scale not given: the % may be the effect or the level left; summary of the method: as §1
Tobacco mosaic virus [9] = assay: Antiviral activity against Tobacco mosaic virus (TMV) infected tobacco leaves exposed to 2000 ug/mL for 20 min assessed as inhibition of viral growth measured 72 hr post compound treatment compound by half-leaf juice rubbing method
Summary of the method: (§2)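 Half-leaf method on tobacco. A fresh leaf from a plant at the 5-6 leaf age was rub-inoculated with TMV (5.88×10-2 μg/mL) and cut along the main vein. One half was immersed in compound solution and the other in double-distilled water, each for 20 min. Halves were kept at 25 °C and 100% humidity for 72 h, then lesions were counted. Three replicates were run. Inhibition = (CK−A)/CK×100 from mean lesion numbers.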

Tobacco mosaic virus [10] = assay: Antiviral activity against Tobacco mosaic virus (TMV) infected tobacco leaves exposed to 1000 ug/mL for 20 min assessed as inhibition of viral growth measured 72 hr post compound treatment compound by half-leaf juice rubbing method; summary of the method: as §2
Tobacco mosaic virus [11] = assay: Induction of systemic acquired resistance against Tobacco mosaic virus (TMV) in tobacco plants exposed to 100 ug/mL compound through leaf spray followed by 7 days culture under green house conditions assessed as inhibition of viral growth in leaves infected with Tobacco mosaic virus (TMV) measured 72 hr post viral infection by half-leaf juice rubbing method; parameters: scale not given: the % may be the effect or the level left; summary of the method: as §1
Tobacco mosaic virus [12] = assay: Induction of systemic acquired resistance against Tobacco mosaic virus (TMV) in tobacco plants exposed to 500 ug/mL compound through leaf spray followed by 7 days culture under green house conditions assessed as inhibition of viral growth in leaves infected with Tobacco mosaic virus (TMV) measured 72 hr post viral infection by half-leaf juice rubbing method; parameters: scale not given: the % may be the effect or the level left; summary of the method: as §1
Tobacco mosaic virus [13] = assay: Induction of systemic acquired resistance against Tobacco mosaic virus (TMV) in tobacco plants exposed to 1000 ug/mL compound through leaf spray followed by 7 days culture under green house conditions assessed as inhibition of viral growth in leaves infected with Tobacco mosaic virus (TMV) measured 72 hr post viral infection by half-leaf juice rubbing method; parameters: scale not given: the % may be the effect or the level left; summary of the method: as §1
Tobacco mosaic virus [14] = assay: In vivo antiviral activity against Tobacco mosaic virus (TMV) infected tobacco leaves exposed to 2000 ug/mL for 20 min assessed as inhibition of viral growth measured 72 hr post compound treatment compound by half-leaf juice rubbing method; summary of the method: as §2
Tobacco mosaic virus [15] = assay: In vivo antiviral activity against Tobacco mosaic virus (TMV) infected tobacco leaves exposed to 50 ug/mL for 20 min assessed as inhibition of viral growth measured 72 hr post compound treatment compound by half-leaf juice rubbing method; summary of the method: as §2
Tobacco mosaic virus [16] = assay: In vivo antiviral activity against Tobacco mosaic virus (TMV) infected tobacco leaves exposed to 1000 ug/mL for 20 min assessed as inhibition of viral growth measured 72 hr post compound treatment compound by half-leaf juice rubbing method; summary of the method: as §2
Tobacco mosaic virus [17] = assay: In vivo antiviral activity against Tobacco mosaic virus (TMV) infected tobacco leaves exposed to 500 ug/mL for 20 min assessed as inhibition of viral growth measured 72 hr post compound treatment compound by half-leaf juice rubbing method; summary of the method: as §2
Tobacco mosaic virus [18] = assay: In vivo antiviral activity against Tobacco mosaic virus (TMV) infected tobacco leaves exposed to 100 ug/mL for 20 min assessed as inhibition of viral growth measured 72 hr post compound treatment compound by half-leaf juice rubbing method; summary of the method: as §2
Tobacco mosaic virus [19] = assay: Antiviral activity against Tobacco mosaic virus (TMV) infected tobacco leaves exposed to 500 ug/mL for 20 min assessed as inhibition of viral growth measured 72 hr post compound treatment compound by half-leaf juice rubbing method; summary of the method: as §2
Tobacco mosaic virus [20] = assay: Antiviral activity against Tobacco mosaic virus (TMV) infected tobacco leaves exposed to 100 ug/mL for 20 min assessed as inhibition of viral growth measured 72 hr post compound treatment compound by half-leaf juice rubbing method; summary of the method: as §2
Tobacco mosaic virus [21] = assay: Antiviral activity against Tobacco mosaic virus (TMV) infected tobacco leaves exposed to 50 ug/mL for 20 min assessed as inhibition of viral growth measured 72 hr post compound treatment compound by half-leaf juice rubbing method; summary of the method: as §2
Cytospora mali = assay: Antifungal activity against Valsa mali assessed as growth inhibition at 50 ug/mL measured after 2 days post dose; settings: 48 h, read-out: GI
Alternaria mali = assay: Antifungal activity against Alternaria mali assessed as growth inhibition at 50 ug/mL measured after 2 days post dose; settings: 48 h, read-out: GI
Sclerotinia sclerotiorum = assay: Antifungal activity against Sclerotinia sclerotiorum assessed as growth inhibition at 50 ug/mL measured after 2 days post dose; settings: 48 h, read-out: GI
Botrytis cinerea = assay: Antifungal activity against Botryotinia fuckeliana assessed as growth inhibition at 50 ug/mL measured after 2 days post dose; settings: 48 h, read-out: GI
Puccinia triticina [22] = assay: Antifungal activity against Puccinia triticina inoculated on 500 ug/mL compound pre-treated wheat plants with 3 to 5 leaves assessed as growth inhibition
Summary of the method: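 Healthy wheat plants at the 3-5 leaf stage were sprayed with compound (500 μg/mL) and then inoculated with spores. Inhibition percentage was calculated against the corresponding spore stack.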

Ceratobasidium cereale = assay: Antifungal activity against Ceratobasidium cereale assessed as growth inhibition at 50 ug/mL measured after 2 days post dose
[23] = system: Botryosphaeria berengeriana; assay: Antifungal activity against Botryosphaeria berengeriana assessed as growth inhibition at 50 ug/mL measured after 2 days post dose
Phytophthora infestans = assay: Antifungal activity against Phytophthora infestans assessed as growth inhibition at 50 ug/mL measured after 2 days post dose
Summary of the method: (§3)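 Compound stock at 500 μg/mL in DMF, diluted with sterile water in the dish and mixed into potato dextrose agar before setting. A 4 mm diameter fungal plug is placed on the plate and cultured at 24-26 °C. Colony diameter is measured after 2 days.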

Rhizoctonia solani = assay: Antifungal activity against Rhizoctonia solani assessed as growth inhibition at 50 ug/mL measured after 2 days post dose
Alternaria solani = assay: Antifungal activity against Alternaria solani assessed as growth inhibition at 50 ug/mL measured after 2 days post dose; settings: 48 h, read-out: GI
[24] = system: Fusarium oxysporum f. sp. vasinfectum; assay: Antifungal activity against Fusarium oxysporum f. sp. vasinfectum assessed as growth inhibition at 50 ug/mL measured after 2 days post dose; settings: 48 h, read-out: GI
Alternaria kikuchiana = assay: Antifungal activity against Alternaria kikuchiana assessed as growth inhibition at 50 ug/mL measured after 2 days post dose; settings: 48 h, read-out: GI
[25] = system: Colletotrichum gloeosporioides; assay: Antifungal activity against Glomerella cingulata assessed as growth inhibition at 50 ug/mL measured after 2 days post dose; settings: 48 h, read-out: GI
Colletotrichum lagenaria = assay: Antifungal activity against Colletotrichum lagenaria assessed as growth inhibition at 50 ug/mL measured after 2 days post dose; settings: 48 h, read-out: GI
Ustilaginoidea virens = assay: Antifungal activity against Villosiclava virens assessed as growth inhibition at 50 ug/mL measured after 2 days post dose; settings: 48 h, read-out: GI
Fusarium graminearum = assay: Antifungal activity against Fusarium graminearum assessed as growth inhibition at 50 ug/mL measured after 2 days post dose; settings: 48 h, read-out: GI; summary of the method: as §3
Phomopsis asparagi = assay: Antifungal activity against Phomopsis asparagi assessed as growth inhibition at 50 ug/mL measured after 2 days post dose; settings: 48 h, read-out: GI
Mycosphaerella arachidis = assay: Antifungal activity against Mycosphaerella arachidis assessed as growth inhibition at 50 ug/mL measured after 2 days post dose; settings: 48 h, read-out: GI
Fusarium oxysporum = assay: Antifungal activity against Fusarium oxysporum assessed as growth inhibition at 50 ug/mL measured after 2 days post dose; settings: 48 h, read-out: GI
Fusarium fujikuroi = assay: Antifungal activity against Fusarium fujikuroi assessed as growth inhibition at 50 ug/mL measured after 2 days post dose; settings: 48 h, read-out: GI

| Compound | Activity (Tobacco mosaic virus [2]) | Activity (Tobacco mosaic virus [3]) | Activity (Tobacco mosaic virus [4]) | Activity (Tobacco mosaic virus [5]) | Activity (Tobacco mosaic virus [6]) | Activity (Tobacco mosaic virus [7]) | Activity (Tobacco mosaic virus [8]) | growth inhibition (GI) (Tobacco mosaic virus [9]) | growth inhibition (GI) (Tobacco mosaic virus [10]) | Activity (Tobacco mosaic virus [11]) | Activity (Tobacco mosaic virus [12]) | Activity (Tobacco mosaic virus [13]) | growth inhibition (GI) (Tobacco mosaic virus [15]) | growth inhibition (GI) (Tobacco mosaic virus [16]) | growth inhibition (GI) (Tobacco mosaic virus [17]) | growth inhibition (GI) (Tobacco mosaic virus [18]) | growth inhibition (GI) (Tobacco mosaic virus [19]) | growth inhibition (GI) (Tobacco mosaic virus [20]) | growth inhibition (GI) (Tobacco mosaic virus [21]) | further results |
| --- | --- | --- | --- | --- | --- | --- | --- | --- | --- | --- | --- | --- | --- | --- | --- | --- | --- | --- | --- | --- |
| N#Cc1c(Cl)c(Cl)c(Cl)c(C#N)c1Cl [CHLOROTHALONIL] | – | – | – | – | – | – | – | – | – | – | – | – | – | – | – | – | – | – | – | growth inhibition (GI) (Puccinia triticina [1]): 100% |
| CC(N)CC(=O)O (stereo not drawn) | 80% | 46% | 54% | 72% | 80% | 65% | 0% | 5% | 0% | 30% | 50% | 55% | 0% | 10% | 5% | 9% | 7% | 4% | 0% | growth inhibition (GI) (Tobacco mosaic virus [14]): 8% |
| O=C1NCNC(=O)N1 | – | – | – | 8% | – | – | – | – | – | – | 5% | – | – | – | 42% | – | 49% | – | – | – |
| O=C(O)c1cccc2nnsc12 [1,2,3-benzothia-diazole-7-carboxylic acid] | 2% | 10% | 0% | 5% | 8% | 12% | 3% | 8% | 6% | 0% | 5% | 8% | 0% | 18% | 5% | 8% | 3% | 5% | 7% | – |
| Cc1ccc(NC(=O)c2snnc2C)cc1Cl [TIADINIL] | – | – | – | – | – | – | 63% | – | – | – | 40% | – | – | – | 0% | – | 0% | – | – | inhibition of growth at 50 µg/mL (Cytospora mali): 3.6%; inhibition of growth at 50 µg/mL (Alternaria mali): 32.1%; inhibition of growth at 50 µg/mL (Sclerotinia sclerotiorum): 34.4%; inhibition of growth at 50 µg/mL (Botrytis cinerea): 23.9%; growth inhibition (GI) (Puccinia triticina [22]): 40%; growth inhibition (GI) (Ceratobasidium cereale): inactive; growth inhibition (GI) [23]: inactive; growth inhibition (GI) (Phytophthora infestans): inactive; growth inhibition (GI) (Rhizoctonia solani): inactive; inhibition of growth at 50 µg/mL (Alternaria solani): 0%; inhibition of growth at 50 µg/mL [24]: 5.3%; inhibition of growth at 50 µg/mL (Alternaria kikuchiana): 0%; inhibition of growth at 50 µg/mL [25]: 51.6%; inhibition of growth at 50 µg/mL (Colletotrichum lagenaria): 22.8%; inhibition of growth at 50 µg/mL (Ustilaginoidea virens): 12%; inhibition of growth at 50 µg/mL (Fusarium graminearum): 25%; inhibition of growth at 50 µg/mL (Phomopsis asparagi): 60%; inhibition of growth at 50 µg/mL (Mycosphaerella arachidis): 13.6%; inhibition of growth at 50 µg/mL (Fusarium oxysporum): 12.5%; inhibition of growth at 50 µg/mL (Fusarium fujikuroi): 0% |
